Key:
HDAC6 [1] = settings: cited from earlier work; for activity against HDAC6 (in words) / selectivity over HDAC1 (in words): Figure 1a
HDAC6 [2] = biological target: T1, HDAC6 (Homo sapiens, UniProt Q9UBN7); assay: HDAC1–11 enzyme assays; format: biochemical; settings: for HDAC6 activity (in words): Figure 1a, compared with phenylhydroxamate 1
T1 sequence (Q9UBN7 1-1215): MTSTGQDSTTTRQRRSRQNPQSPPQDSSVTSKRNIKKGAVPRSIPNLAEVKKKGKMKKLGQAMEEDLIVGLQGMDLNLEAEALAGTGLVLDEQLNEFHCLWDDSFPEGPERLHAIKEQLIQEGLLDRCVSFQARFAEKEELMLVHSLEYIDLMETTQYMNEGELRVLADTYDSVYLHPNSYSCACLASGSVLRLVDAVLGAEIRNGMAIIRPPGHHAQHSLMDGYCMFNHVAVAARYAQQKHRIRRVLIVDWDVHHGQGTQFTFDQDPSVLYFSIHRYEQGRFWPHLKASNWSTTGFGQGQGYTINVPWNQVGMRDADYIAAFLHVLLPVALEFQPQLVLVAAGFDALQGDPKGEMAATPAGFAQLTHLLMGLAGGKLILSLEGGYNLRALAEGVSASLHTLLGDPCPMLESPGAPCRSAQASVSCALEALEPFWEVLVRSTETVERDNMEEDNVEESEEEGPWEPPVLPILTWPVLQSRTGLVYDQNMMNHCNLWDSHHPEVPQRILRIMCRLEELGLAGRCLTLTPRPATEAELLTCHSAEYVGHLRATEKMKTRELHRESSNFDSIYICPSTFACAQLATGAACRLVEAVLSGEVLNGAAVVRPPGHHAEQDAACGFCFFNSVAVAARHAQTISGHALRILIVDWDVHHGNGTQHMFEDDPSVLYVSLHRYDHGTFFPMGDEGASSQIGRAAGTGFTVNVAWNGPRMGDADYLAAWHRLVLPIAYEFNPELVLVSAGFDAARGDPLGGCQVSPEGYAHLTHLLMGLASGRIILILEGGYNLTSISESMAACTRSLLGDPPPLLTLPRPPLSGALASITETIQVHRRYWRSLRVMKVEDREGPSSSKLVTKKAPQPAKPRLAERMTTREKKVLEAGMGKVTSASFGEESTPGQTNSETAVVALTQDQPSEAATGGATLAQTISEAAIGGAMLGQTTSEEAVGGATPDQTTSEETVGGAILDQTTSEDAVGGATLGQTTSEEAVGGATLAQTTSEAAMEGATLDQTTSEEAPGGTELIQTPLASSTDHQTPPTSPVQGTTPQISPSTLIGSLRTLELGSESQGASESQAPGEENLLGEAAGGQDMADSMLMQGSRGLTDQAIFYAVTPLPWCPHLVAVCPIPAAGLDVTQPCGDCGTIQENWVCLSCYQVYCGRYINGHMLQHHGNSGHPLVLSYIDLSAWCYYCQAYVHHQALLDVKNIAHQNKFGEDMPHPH

MDCK-MDR1 cell line = assay: Permeability studies in MDCK-MDR1 cells; format: in vitro ADME; settings: MDCK-MDR1 cell line
acetylated α-tubulin [3] = assay: α-Tubulin acetylation studies in HEK293 cells; format: cell-based; settings: tested at 0.01, 0.1, 1, and 10 μM
Procedure, shortened: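 HEK293 cells plated 24 h ahead and treated at 70% confluency with 10 nM–10 µM. Lysed in MPER with protease inhibitors; 2 µg protein boiled, run on 12% gel, transferred to PVDF. Blocked in 5% milk/TBST; anti-acetyl-tubulin 1:3000 overnight at 4 °C, then HRP secondary 1:5000; ECL. Reprobed for total α-tubulin at 1:1000. Densitometric ratio normalized to 10 µM reference HDAC6 inhibitor; n = 3–4; one-way ANOVA vs vehicle.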

MDR1 (P-gp) = assay: Permeability studies in MDCK-MDR1 cells; format: in vitro ADME; settings: dog, MDCK-MDR1, efflux ratio, MDCK-MDR1 cell line
MDR1 = assay: Permeability studies in MDCK-MDR1 cells; format: in vitro ADME; settings: dog, MDCK-MDR1
class IIa isoforms = assay: HDAC1–11 enzyme assays; format: biochemical, human; settings: Figure 2b and c
Procedure, shortened: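 Human full-length recombinant HDAC4, 5, 7 and 9 with fluorogenic Ac-LGK(TFA)-AMC substrate. Enzyme–compound preincubation 5–10 min, then 2 h at 30 °C. Developer added; fluorescence read at plateau. 10-dose, 3-fold dilutions from 30 µM, in duplicate. IC50 from sigmoidal fit.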

acetylated α-tubulin [4] = assay: α-Tubulin acetylation in N2a cells; format: cell-based; settings: compared to vehicle
acetylated histone 3 = assay: Histone acetylation in N2a cells; format: cell-based; settings: compared to vehicle
Procedure, shortened: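 N2a cells treated at 1 µM or 10 nM; reference HDAC inhibitors served as positive controls. Histones extracted by kit; protein by micro BCA. Samples denatured in reducing buffer at 95 °C for 5 min and blotted to PVDF. Blocked in 5% BSA/TBST 1 h at RT; primaries overnight: acetyl-H3 K9+K14 1:1000, histone 4 1:1000. Ratios normalized to vehicle; n = 4; one-way ANOVA vs vehicle.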

[5] = Brain/plasma pilot PK studies of TubA; format: in vivo; settings: IV administration, WT mice
[6] = cited from earlier work

SMILES | efflux ratio (MDCK-MDR1 cell line) | efflux ratio at 2 h (MDR1 (P-gp)) | Papp A→B at 2 h (MDR1) [×10⁻⁶ cm/s] | Papp B→A at 2 h (MDR1) [×10⁻⁶ cm/s] | other results
O=C(NO)c1ccccc1 [Compound 1, phenylhydroxamate, reference compound] |  |  |  |  | selectivity over class I HDACs (HDAC6 [1]): more than 10 fold; IC50 (HDAC6 [1]; read-out: IC50 against HDAC6): 115 nM
CCN(CC)Cc1ccc(C(=O)NO)cc1 [Compound 2, 4-[(Diethylamino)methyl]-N-hydroxybenzamide] |  |  |  |  | HDAC6 activity (in words) (HDAC6 [2]): reduced HDAC6 activity
O=C(NO)c1ccc(CN2CCCC2)cc1 [Compound 3, N-Hydroxy-4-(pyrrolidin-1-ylmethyl)benzamide] |  |  |  |  | HDAC6 activity (in words) (HDAC6 [2]): reduced HDAC6 activity
O=C(NO)c1ccc(Cn2cccc2)cc1 [Compound 4, 4-(1-Pyrrolylmethyl)-N-hydroxybenzamide] |  |  |  |  | activity against HDAC6 (in words) (HDAC6 [1]): nanomolar activity; selectivity over HDAC1 (in words) (HDAC6 [1]): high selectivity
O=C(NO)c1ccc(Cn2ccc3ccccc32)cc1 [Compound 5, 4-(1-Indolylmethyl)-N-hydroxybenzamide] |  |  |  |  | activity against HDAC6 (in words) (HDAC6 [1]): nanomolar activity; selectivity over HDAC1 (in words) (HDAC6 [1]): high selectivity
CN(C)c1ccc(Cc2ccc(C(=O)NO)cc2)cc1 [Compound 7, 4-[4-(Dimethylamino)benzyl]-N-hydroxybenzamide] | 0.63 | < 1 | 17.6 | 11 | concentration at which acetylated α-tubulin levels are elevated (acetylated α-tubulin [3]): 10 µM
O=C(NO)c1ccc(CN2CCc3ccc(F)cc32)cc1 [Compound 11, 4-[(6-Fluoroindolin-1-yl)methyl]-N-hydroxybenzamide] | 1.05 | < 1 | 10.5 | 11.1 | concentration at which acetylated α-tubulin levels are elevated (acetylated α-tubulin [3]): 1 µM
CC(/C=C/C(=O)NO)=C\[C@@H](C)C(=O)c1ccc(N(C)C)cc1 [TSA, Trichostatin A, reference compound] |  |  |  |  | ratio of acetylated α-tubulin to α-tubulin (acetylated α-tubulin [4]): increased levels of both acetylated α-tubulin and acetylated histone H3 significantly; levels of acetylated histone 3 to histone 4 (acetylated histone 3): increased levels of both acetylated α-tubulin and acetylated histone H3 significantly

Second part, led by results:

efflux ratio (MDCK-MDR1 cell line) | efflux ratio at 2 h (MDR1 (P-gp)) | Papp A→B at 2 h (MDR1) [×10⁻⁶ cm/s] | Papp B→A at 2 h (MDR1) [×10⁻⁶ cm/s] | SMILES | other results
0.70 |  |  |  | O=C(NO)c1ccc(Cn2cccn2)cc1 [Compound 6, 4-(1-Pyrazolylmethyl)-N-hydroxybenzamide] | Papp(A−B) (MDCK-MDR1 cell line): 7.35 10^−6, cm/s; Papp(B−A) (MDCK-MDR1 cell line): 5.24 10^−6, cm/s; concentration at which acetylated α-tubulin levels are elevated (acetylated α-tubulin [3]): 10 µM
3.23 | > 2.5 | 4.44 | 13.4 | Cc1nc2ccc(F)cc2n1Cc1ccc(C(=O)NO)cc1 [Compound 8, 4-[(6-Fluoro-2-methyl-1-benzimidazolyl)methyl]-N-hydroxybenzamide] | activity against the class IIa isoforms (in words) (class IIa isoforms): strong activity
4.23 | > 2.5 | 3.89 | 13.2 | Cc1nc2ccccc2n1Cc1ccc(C(=O)NO)cc1F [Compound 9, 3-Fluoro-N-hydroxy-4-[(2-methyl-1-benzimidazolyl)methyl]-benzamide] | activity against the class IIa isoforms (in words) (class IIa isoforms): strong activity
0.62 | < 1 | 9.14 | 5.54 | O=C(NO)c1ccc(CN2CCc3ccc(Cl)cc32)cc1 [Compound 10, 4-[(6-Chloroindolin-1-yl)methyl]-N-hydroxybenzamide] | concentration at which acetylated α-tubulin levels are elevated (acetylated α-tubulin [3]): 1 µM
2.95 | > 2.5 | 0.66 | 2.05 | Cn1c(NCc2ccc(C(=O)NO)cc2)nc2ccccc21 [Compound 12, N-Hydroxy-4-[[(1-methyl-1H-benz[d]imidazol-2-yl)amino]-methyl]benzamide] | 
9.83 |  | 2 | 19.7 | CN1CCc2c(c3ccccc3n2Cc2ccc(C(=O)NO)cc2)C1 [TubA, tubastatin A, reference compound] | selectivity against HDAC8 (in words) (HDAC6 [2]; Figure 2b and c): poorer selectivity; selectivity against the class I HDACs 1, 2, and 3 (in words) (HDAC6 [2]; Figure 2b and c): high selectivity; brain/plasma ratio ([5]; 8 min): 0.15; brain/plasma ratio ([5]; 60 min): 0.86; AUCbrain/AUCplasma [6]: 0.18
